Measurements as given in ChEMBL document CHEMBL1765020, “Synthesis and structure-affinity relationships of novel dibenzylideneacetone derivatives as probes for β-amyloid plaques” (J Med Chem, 2011).
Activity calls are given as the source filed them. The rule behind the calls is not given here.

Columns and labels:
[1] = target: Amyloid-beta precursor protein (Homo sapiens) (UniProt P05067); experiment: Binding affinity to amyloid beta (1 to 42) aggregate in cortex of Alzheimer disease patient brain by autoradiography; details: tested as the 125I-labelled form
Sequence of Amyloid-beta precursor protein (Homo sapiens) (P05067 whole entry): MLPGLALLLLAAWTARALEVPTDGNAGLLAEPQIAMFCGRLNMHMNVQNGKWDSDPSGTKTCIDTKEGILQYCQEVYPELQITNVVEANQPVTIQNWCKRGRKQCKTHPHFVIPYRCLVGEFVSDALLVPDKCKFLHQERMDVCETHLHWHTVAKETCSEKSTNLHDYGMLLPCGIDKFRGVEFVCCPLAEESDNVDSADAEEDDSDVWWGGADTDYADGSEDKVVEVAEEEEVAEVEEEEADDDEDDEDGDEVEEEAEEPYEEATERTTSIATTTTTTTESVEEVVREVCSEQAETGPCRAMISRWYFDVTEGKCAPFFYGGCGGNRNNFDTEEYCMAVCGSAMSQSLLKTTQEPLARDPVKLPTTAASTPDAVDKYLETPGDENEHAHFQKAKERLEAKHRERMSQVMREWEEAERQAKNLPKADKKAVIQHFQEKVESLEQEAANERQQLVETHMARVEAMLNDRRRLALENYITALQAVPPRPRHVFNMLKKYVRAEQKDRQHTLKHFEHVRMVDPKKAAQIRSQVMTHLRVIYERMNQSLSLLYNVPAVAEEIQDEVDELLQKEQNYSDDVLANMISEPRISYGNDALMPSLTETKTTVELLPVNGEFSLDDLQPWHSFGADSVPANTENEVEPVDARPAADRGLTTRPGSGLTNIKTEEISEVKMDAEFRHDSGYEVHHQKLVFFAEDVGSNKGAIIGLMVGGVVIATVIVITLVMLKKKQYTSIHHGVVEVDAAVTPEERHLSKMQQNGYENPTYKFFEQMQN
How it was run: (§1)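 Human postmortem temporal-lobe paraffin sections were used: AD patient and normal control (person). They were deparaffinized (xylene, graded ethanol), held 30 min in PBS 0.2 M pH 7.4, incubated 1 h at room temperature with radiotracer (5 μCi/100 μL), washed 3 min in 40% ethanol, rinsed, dried and exposed to an imaging plate overnight.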

[2] = Displacement of [125I]IMPY from amyloid beta (1 to 42) aggregate after 2 hrs by gamma counting
How it was run: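 Competition binding in 1 mL PBS (0.2 M, pH 7.4). Aggregated Aβ1-42 fibrils (60 nM final) with [125I]IMPY and inhibitor at 10^-5 to 10^-10 M, added in ethanol. Nonspecific binding was defined with 1 μM IMPY. Incubated 2 h at 37 °C with shaking, then vacuum-filtered through glass fibre filters and the bound fraction gamma-counted. IC50 was converted to Ki by Cheng-Prusoff; triplicate, mean ± SD.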

[3] = target: Amyloid-beta precursor protein (Homo sapiens) (UniProt P05067); experiment: Binding affinity to amyloid beta (1 to 42) aggregate in white matter of Alzheimer disease patient brain by autoradiography; assay type: tissue-based; details: tested as the 125I-labelled form; how it was run: as §1
[4] = target: Amyloid-beta precursor protein (Homo sapiens) (UniProt P05067); experiment: Binding affinity to amyloid beta (1 to 42) aggregate in cortex of Alzheimer disease patient brain by immunohistochemical staining using amyloid beta antibody BC05; details: tested as the 125I-labelled form
How it was run: (§2)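 Plaque presence and location in the AD patient temporal-lobe sections were confirmed by immunohistochemistry with monoclonal anti-Aβ1-42 antibody BC05.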

[5] = target: Amyloid-beta precursor protein (Homo sapiens) (UniProt P05067); experiment: Binding affinity to amyloid beta (1 to 42) aggregate in white matter of Alzheimer disease patient brain by immunohistochemical staining using amyloid beta antibody BC05; assay type: tissue-based; details: tested as the 125I-labelled form; how it was run: as §2

Activity [1]: Active
Ki [2]: 900 pM
Activity [3]: Active
Activity [4]: Active
Activity [5]: Active
Structure (SMILES): CN(C)c1ccc(/C=C/C(=O)/C=C/c2ccc(I)cc2)cc1
